Data on three molecules can be found in PMC10028500 (RSC Advances, 2023).

The subject of test [1] is ct-DNA. To be noted: cited from earlier work.
In test [2] the test system is ct-DNA. As to conditions: cited from earlier work. The source holds these as a separate data set.
The subject of test [3] is Liver (HepG2) cancer cell line. As to the kind of experiment: IC50 by MTT assay, HepG2. It is filed as cell-based. To be noted: HepG2, 48 h. Summed up: (§1)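 Cells were grown in DMEM at 37 °C, 5% CO2, 95% humidity, trypsinised and counted by trypan blue/hemocytometer. 10^4 cells per well were incubated 24 h, then test compound (3.5, 7, 14, 28, 56 μM; four replicates each) was added at ~70% confluence for 48 h. MTT (0.5 mg/mL) ran 4 h, then DMSO 15 min at room temperature, read at 595 nm. IC50 came from viability vs concentration curves.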
On the technique in general: Tetrazolium assays rely on reduction of a dye to a coloured formazan, in cell work by metabolically active cells.

Test [4] relates to breast (MCF-7) cancer cell line. Briefly: IC50 by MTT assay, MCF-7. Type of test: cell-based. As to conditions: MCF-7, 48 h. Summed up:
as §1

In another test the test system is HepG2 cells. Briefly: Flow cytometry analysis of the cell cycle of HepG2. It is filed as cell-based. To be noted: HepG2, 24 h, around IC50 concentration. Summed up: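 HepG2 cells (ca. 1 × 10^6) were seeded 24 h, then exposed to test compound for 24 h. Cells were harvested with 0.25% trypsin, spun 5 min at 1500 rpm, washed twice in PBS and fixed in 70% ethanol for 4 h at −20 °C. They were taken up in cold PBS with RNase A, stained with propidium iodide for 1 h in the dark and analysed by flow cytometry.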
On the technique in general: In flow cytometry, cells or beads pass a laser one at a time.

`[Cl-].[Pt+2].c1ccc(-c2cccc(-c3ccccn3)n2)nc1` [Pt(terpy)Cl]: the DNA binding mode entry with ct-DNA [1] is listed as “shifts gradually from the intercalation mode to the covalent binding mode”.

Turning to `CC[n+]1c(-c2ccccc2)c2cc(N)ccc2c2ccc(N)cc21` [ethidium bromide], the “binding constant (KEB) of ethidium bromide to DNA” value in the test with ct-DNA [2] is 1 × 10^5.

On to `N.N.[Cl][Pt][Cl]` [Cisplatin], for which the IC50 – broadly, the concentration that gives 50% inhibition – in test [3] turned out to be 19.7 ± 1.53 µM; in test [4] it was 18.4 ± 2.72 µM. Moreover, in the test on HepG2 cells, the “cell population in the G1/G0, S and G2/M phases vs control” value is reported as “decreases”. The “cell population in the sub-G phase” value with HepG2 cells (control ca. 1%) worked out at 47.3%.
